Bioassay records as filed in PubChem BioAssay.
Most compounds without a hit are left out; they make up all but 4.1% or so of the library.
KCNQ1 inh: blocks the human KCNQ1 potassium channel. CHO-K1 KCNQ1, FluxOR thallium flux fluorescence; active compounds read high. AID 2642. hit rate 1.3% among 310,000. P51787. B-score at 10 µM;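 active = compounds whose thallium flux B-score, printed positive for inhibition, exceeds three library SD while starting fluorescence stays within three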;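 note: channel opened by potassium depolarization with thallium stimulus after 20 min compound exposure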
KCNK9 block: inhibitors of human KCNK9 two-pore domain potassium channel | HEK293 KCNK9, FluxOR thallium flux fluorescence; active compounds read low | hit rate 1.2% among 310,000 | B-score at 10 µM | Q9NPC2 | AID 488922;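 active = ratio B-score over 3 SD below the library mean, with starting fluorescence within 5 SD of its mean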;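 note: negative B-score means less thallium flux so channel inhibition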
KCNQ1 pot: human KCNQ1 channel potentiation or activation; CHO-K1 KCNQ1, thallium flux FluxOR fluorescence; active compounds read high; B-score at 10 µM; hit rate 0.35% among 310,000;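 active = fluorescence ratio B-score, a plate-corrected score, at least three library SD, with initial intensity B-score within 5 SD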
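Test system: CHO-K1 cells stably expressing KCNQ1 / Medium: assay buffer / Also added: depolarizing K+/Tl+ stimulus, K2SO4 and Tl2SO4 each 12.5 mM in 5x stock / Incubation: 90 min dye loading and 20 min compound exposure, both at room temperature / Signal: thallium influx via FluxOR fluorescence, kinetic imaging / Evaluation: B score of baseline-normalized fluorescence ratio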
KCC2 mod: modulators of human KCC2 chloride dependent transport; B-score of Tl+ flux slope (higher = more flux/activation; lower = inhibition) at 10 µM; AID 1456; hit rate 2.2% among 190,000; KCC2 cells, thallium flux FluoZin-2 fluorescence; Q9H2X9;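 active = thallium flux slope and its plate-corrected score both differing from the plate sample mean at a set confidence after two filtering rounds, in either direction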;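 note: slope of fluorescence scaled to starting intensity during 10 to 20 s after thallium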
hERG protect: shields human hERG channel from block by proarrhythmic agents. Q12809. CHO-hERG, FluxOR thallium flux, dofetilide IC70 present. activation (rescue from dofetilide block), less the hit threshold, % at 10 µM. hit rate 0.51% among 310,000;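 active = activation above the mean of controls blocked by dofetilide plus 5 SD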;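 note: thallium influx through hERG after potassium depolarization seen as dye fluorescence rise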
KCNK3 block: human KCNK3 channel inhibition, primary screen; O14649; hit rate 0.84% among 340,000; B-score at 10 µM; CHO-KCNK3 thallium flux, FluxOR fluorescence; active compounds read low; AID 602410;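 active = B-score under library mean minus 4 SD, starting fluorescence ratio at most library mean plus 5 SD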;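 note: more negative B-score means stronger inhibition of thallium flux through KCNK3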
* hit, by the source's call; i = inactive; nt = no result shown; ! = not confirmed by another sample.

SMILES	KCNQ1 inh	KCNK9 block	KCNQ1 pot	KCC2 mod	hERG protect	KCNK3 block
C=CCN1C(=O)S/C(=C/c2ccc(Sc3nc4ccccc4[nH]3)o2)C1=O	6*	i	i	-0.97	-3	i
Cc1cc(OC(=O)c2ccc(Cl)cc2Cl)c([N+](=O)[O-])c(=O)[nH]1	i	i	i	nt	-6	i
CC(C(=O)N1CCCC1)N1CCN(c2ccccc2O)CC1 (stereo not given)	i	i	i	1.6	11*	i
O=C(N/N=C/c1cn(-c2ccccc2)nc1-c1ccccc1)c1ccco1	i	i	i	0.0086	-18	i
CCN(CC)CCN(C(=O)c1ccc2c(c1)CCCC2)c1nc2c(C)cccc2s1	8*	i	i	nt	-14	i
O=S(=O)(c1ccc(Cl)c(NC(=S)Nc2ccccc2N2CCOCC2)c1)N1CCOCC1	i	i	i	0.68	-12	i
CCN(CC)S(=O)(=O)c1ccc2[nH]c(=O)cc(C(=O)Nc3ccccc3N3CCOCC3)c2c1	nt	nt	nt	nt	nt	i
CCOc1cc(CNCCCN2CCOCC2)ccc1OCC(=O)NC(C)(C)C	i	i	9*	-0.3	-6	i
CCOP(=O)(OCC)c1nc(-c2ccc(F)cc2)oc1NCc1ccccc1	i	-6.6*	i	-2	-11	i
C=CCN(CC=C)C(=S)NC(=O)c1ccc(OC)c(Br)c1	i	i	32*	56*	33*	i
CC(C(=O)O)n1cc(C#N)c(=O)[nH]c1=O (stereo not given)	nt	nt	nt	nt	nt	i
CC(C)Cc1nnc(NC(=O)c2cc(-c3ccncc3)nc3ccccc23)s1	i	i	i	-1.6	-21	i
COc1cccc(NC(=S)NCCN2CCOCC2)c1	i	i	12*	0.35	-12	i
COc1ccc(C(=O)NC(=S)NCc2cccnc2)cc1Br	i	i	i	1	-8	i
Cc1ccc2nc3c(cc(C(=O)NCc4ccco4)c(=N)n3C3CCCC3)c(=O)n2c1	8*	i	i	nt	-26	i
CCOC(=O)c1sc2nc(C)nc(N3CCN(S(=O)(=O)c4ccccc4)CC3)c2c1C	nt	nt	nt	nt	nt	i
Cc1ccc2c(c1)sc1nc(=O)ccn12	i	i	i	nt	6.7*	i
CCCC(C)NC(=O)c1cc(S(=O)(=O)N2CCCCCC2)ccc1OC (stereo not given)	nt	nt	nt	nt	nt	i
CN(C)S(=O)(=O)c1cccc(NC(=O)c2cccc(S(=O)(=O)N3CCCCC3)c2)c1	i	i	i	nt	-13	i
CCOc1ccc(NC(=O)Nc2cc(-c3ccccc3)sc2C(=O)OC)cc1	i	i	i	0.0044	-6	i
COc1ccccc1NC(=O)Cc1noc(CSc2cc(C)c3ccccc3n2)n1	i	i	i	-0.75	-7	-9*
COc1ccc(Cl)cc1NC(=O)C(C)OC(=O)C1=NNC(=O)CC1 (stereo not given)	nt	nt	nt	nt	nt	i
CC1CN(S(=O)(=O)c2ccc(-c3nc4ccccc4s3)cc2)CC(C)O1 (stereo not given)	i	i	i	-0.11	4.6*	i
CN(C)c1ccc(N2C(=O)CSC2=S)cc1	i	i	i	0.81	6.8*	i
Cc1cccc(N2CCN(C(=O)c3ccc4nccnc4c3)CC2C)c1 (stereo not given)	nt	nt	nt	nt	nt	-9.5*
SMILES	KCNQ1 inh	KCNK9 block	KCNQ1 pot	KCC2 mod	hERG protect	KCNK3 block
CCOC(=O)C(NC(=O)c1ccccc1)=C(C)C	i	i	i	0.045	5.4*	i
C[C@@H]1Cc2c(O)c(O)cc(O)c2C(=O)O1	i	i	i	0.7	-7	i
COc1ccc(N(C(=O)c2ccc(S(=O)(=O)N3CCCC3)cc2)C2C=CS(=O)(=O)C2)cc1 (stereo not given)	i	i	i	nt	-7	i
Cc1ccc(Cl)cc1N1CCN(Cc2nnnn2C2CCCCC2)CC1	i	i	i	nt	-16	-11*
CCOc1ccc(S(=O)(=O)N2CCCC(C(=O)NCCN3CCOCC3)C2)cc1Cl (stereo not given)	i	i	9*	nt	-7	i
COCCCn1c(=O)c2ccccc2n(CC(=O)NC2CCCCC2)c1=O	i	i	i	nt	-1	i
O=C(Nc1ccccc1N1CCN(C(=O)c2ccccc2)CC1)c1cc2ccccc2o1	nt	nt	nt	-0.51	nt	-9.7*
C=CC[C@H](CC(=O)N(CCO)Cc1ccccc1)C(=O)N[C@H](COC(=O)[C@@H](CC=C)Cc1ccc(F)cc1)Cc1ccccc1	nt	nt	nt	nt	nt	i
O=S(=O)(Cc1ccccc1)NCC1CCCO1 (stereo not given)	i	i	i	0	4.7*	i
OCCN(Cc1ccccc1)Cc1ccc(C(F)(F)F)cc1	i	-6.9*	i	-0.016	-6	i
COc1ccc(/C=C/c2cc(=O)c3cc(Cl)ccc3o2)cc1	i	i	i	0.32	4.6*	i
Cc1onc(-c2c(Cl)cccc2Cl)c1C(N)=O	i	i	i	0.56	-2	i
COc1ccc(C(CC(=O)c2ccc(C)cc2)Nc2ccc([N+](=O)[O-])cc2)cc1 (stereo not given)	6*	i	i	-0.76	-8	i
O=[N+]([O-])c1cc(C(F)(F)F)ccc1N1CCCNCC1	i	i	i	-0.013	7.9*	i
O=C(NC1CCCCCC1)c1ccc(-n2cnnc2)cc1	i	i	i	nt	-6	i
COc1ccc(-c2cc(C(=O)N3CCCC(C(F)(F)F)C3)c3ccccc3n2)cc1OC (stereo not given)	i	i	i	nt	-7	i
CC(C)(CO)NCc1ccccc1OCC(=O)Nc1ccccc1	i	i	i	0.63	-1	i
CNC(=O)c1ccccc1NC(=O)c1ccc(C)c(S(=O)(=O)N2CCCCC2)c1	i	i	i	-1.2	8.7*	i
O=c1ccccn1CCOc1ccccc1Cl	i	i	i	0.68	5.3*	i
O=C(CN1c2cccc3cccc(c23)S1(=O)=O)Nc1ccccc1	i	i	i	-0.25	-5	i
COc1cccc(CNC(=O)c2cc(S(=O)(=O)N3CCOCC3)cn2C)c1	i	i	i	nt	-10	i
Cc1ccc(-c2[nH]nc3c2C(c2cccnc2)C(C#N)=C(N)O3)cc1 (stereo not given)	i	i	i	-2	5.0*	i
